ChEMBL document CHEMBL1132217, “Syntheses of biotinylated alpha-galactosylceramides and their effects on the immune system and CD1 molecules” (1999)

Legend:
Format in all cases: functional
Mus musculus [1] = species on record: Mus musculus; assay: [3H]-TdR uptake measured by spleen cell proliferation assay by adding compound dose of 1 ng/mL
Method in brief: (§1)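 Spleens from female C57BL/6 mice dissociated in RPMI 1640, red cells lysed with Tris NH4Cl, washed three times in PBS. Cells (2.5 × 10^5/well, 10% FCS RPMI 1640) cultured with sample or DMSO vehicle (0.001–0.1%) for 18 h at 37 °C, 5% CO2; [3H]TdR 0.5 μCi/well added, uptake counted by liquid scintillation 8 h later. Mean ± S.D.; p < 0.05 vs vehicle.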

Mus musculus [2] = species on record: Mus musculus; assay: [3H]TdR uptake measured by spleen cell proliferation assay by adding compound dose of 100 ng/mL; method in brief: as §1
Mus musculus [3] = species on record: Mus musculus; assay: [3H]TdR uptake measured by spleen cell proliferation assay by adding compound dose of 10 ng/mL; method in brief: as §1

SMILES | Incorporation (Mus musculus [1]) [c.p.m.] | Incorporation (Mus musculus [2]) [c.p.m.] | Incorporation (Mus musculus [3]) [c.p.m.]
CCCCCCCCCCCCCCCCCCCCCCCCCC(=O)N[C@@H](CO[C@H]1O[C@H](CO)[C@H](O)[C@H](O)[C@H]1O)[C@H](O)[C@H](O)CCCCCCCCCCCCCC [RGI-7000] | 13499 | 17636 | 17438
CCCCCCCCCCCCCCCC[C@H](CO[C@H]1O[C@@H](CO)[C@H](O)[C@H](O)[C@@H]1O)NC(=O)CCCCCCCCCCNC(=O)CCCCCNC(=O)CCCC[C@@H]1SC[C@@H]2NC(=O)N[C@@H]21 | 4803 | 9427 | 5330
CCCCCCCCCCCCCCC[C@@H](O)[C@H](CO[C@H]1O[C@@H](CO)[C@H](O)[C@H](O)[C@@H]1O)NC(=O)CCCCCCCCCCNC(=O)CCCCCNC(=O)CCCC[C@@H]1SC[C@@H]2NC(=O)N[C@@H]21 | 4628 | 14588 | 8665
CCCCCCCCCCCCCC[C@@H](O)[C@@H](O)[C@H](CO[C@H]1O[C@@H](CO)[C@H](O)[C@H](O)[C@@H]1O)NC(=O)CCCCCCCCCCNC(=O)CCCCCNC(=O)CCCC[C@@H]1SC[C@@H]2NC(=O)N[C@@H]21 (stereo in doubt; form 1) | 4811 | 5463 | 4833
